Results taken from ChEMBL document CHEMBL3616374, “Structure-Activity Relationship Studies of Orally Active Antimalarial 2,4-Diamino-thienopyrimidines” (J Med Chem, 2015).
In brackets after ≈: the same amount, converted by molar mass.

How the values were obtained:
Plasmodium falciparum [1] = test: Antiplasmodial activity against multidrug-sensitive Plasmodium falciparum NF54 by [3H]-hypoxanthine incorporation assay; format: functional, organism-based
In short: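 IC50 against P. falciparum NF54 was run with chloroquine and artesunate as reference drugs in every experiment. Values are the mean of at least 2 independent experiments.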

Plasmodium falciparum [2] = test: Antiplasmodial activity against multidrug-resistant Plasmodium falciparum K1 by [3H]-hypoxanthine incorporation assay; format: functional, organism-based
In short: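 In vitro IC50 against the multidrug-resistant K1 strain of P. falciparum. Chloroquine and artesunate were run as reference drugs in every experiment. Values are means of ≥2 independent experiments.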

[3] = Solubility of the compound in 0.01 M HCl at pH 2; format: physicochemical
In short: (§1)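 Solubility was measured by a scaled-down shake flask method.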

[4] = Solubility of the compound in phosphate buffer at pH 6.5; format: physicochemical; in short: as §1
[5] = Metabolic stability of the compound in human liver microsomes at 0.1 uM after 30 mins by LC-MS/MS analysis; format: ADME; details: read-out: Stability
In short: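 A one-point microsomal stability assay was used, expressed as the percentage of parent compound remaining after 30 min incubation.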

[6] = Degradation half-life in human liver microsomes at 0.1 uM by LC-MS/MS analysis; format: ADME
[7] = Intrinsic clearance in human liver microsomes assessed per mg of protein at 0.1 uM by LC-MS/MS analysis; format: ADME; details: read-out: CLH
[8] = Partition coefficient, log D of the compound at pH 7.4 by HPLC chromatographic method; format: physicochemical; details: octanol/water
In short: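 logD was estimated by HPLC-DAD-MS.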

[9] = molecular target: Voltage-gated inwardly rectifying potassium channel KCNH2 (Homo sapiens, UniProt Q12809); test: Inhibition of human ERG expressed in CHO cells by patch clamp electrophysiology assay; format: cell-based
Vero = test: Cytotoxicity against African green monkey Vero cells after 48 hrs by MTT assay; format: cell-based; details: chlorocebus sabaeus
[10] = Selectivity index ratio of IC50 for African green monkey Vero cells to IC50 for Plasmodium falciparum NF54; format: functional
Mus musculus [11] = test: Acute toxicity in GFP-transfected Plasmodium berghei ANKA infected NMRI mouse at 50 mg/kg, po qd for 4 days; format: organism-based; details: in vivo, 96 h
In short: (§2)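 P. berghei-infected mice dosed orally at 50 mg/kg once daily for 4 days. Compound was dissolved or suspended in a standard non-solubilizing HPMC suspension vehicle. Mice were watched for acute toxicity after dosing. Parasitemia reduction was calculated against untreated infected controls, and survival was recorded as mean survival time in days.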

Mus musculus [12] = test: Dose normalized AUC (0 to 5 hrs) in BALB/C mouse at 50 mg/kg, po; format: ADME, organism-based; details: in vivo
[13] = Cmax in BALB/C mouse at 50 mg/kg, po; format: ADME, organism-based; set-up: dose 50 mg/kg, route oral; details: in vivo
[14] = AUC (0 to 24 hrs) in BALB/C mouse at 50 mg/kg, po; format: ADME, organism-based; set-up: time < 24 hr, dose 50 mg/kg, route oral; details: in vivo
Plasmodium berghei [15] = test: Antimalarial activity against GFP-transfected Plasmodium berghei ANKA infected in NMRI mouse assessed as mean survival time at 50 mg/kg, po qd for 4 days by flow cytometry analysis; format: functional; in short: as §2
Plasmodium berghei [16] = test: Antimalarial activity against GFP-transfected Plasmodium berghei ANKA infected in NMRI mouse assessed as reduction of parasitemia in blood at 50 mg/kg, po qd for 4 days by flow cytometry analysis; format: functional; set-up: scale not given: the % may be the effect or the level left
In short: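 In P. berghei-infected mice, compound was dissolved or suspended in a standard non-solubilizing HPMC suspension vehicle and given orally once daily for 4 days (4 × 50 mg/kg). Parasitemia reduction was expressed as % relative to untreated control mice. Mean survival time in days was also recorded.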

Voltage-gated inwardly rectifying potassium channel KCNH2, sequence (Q12809 whole entry): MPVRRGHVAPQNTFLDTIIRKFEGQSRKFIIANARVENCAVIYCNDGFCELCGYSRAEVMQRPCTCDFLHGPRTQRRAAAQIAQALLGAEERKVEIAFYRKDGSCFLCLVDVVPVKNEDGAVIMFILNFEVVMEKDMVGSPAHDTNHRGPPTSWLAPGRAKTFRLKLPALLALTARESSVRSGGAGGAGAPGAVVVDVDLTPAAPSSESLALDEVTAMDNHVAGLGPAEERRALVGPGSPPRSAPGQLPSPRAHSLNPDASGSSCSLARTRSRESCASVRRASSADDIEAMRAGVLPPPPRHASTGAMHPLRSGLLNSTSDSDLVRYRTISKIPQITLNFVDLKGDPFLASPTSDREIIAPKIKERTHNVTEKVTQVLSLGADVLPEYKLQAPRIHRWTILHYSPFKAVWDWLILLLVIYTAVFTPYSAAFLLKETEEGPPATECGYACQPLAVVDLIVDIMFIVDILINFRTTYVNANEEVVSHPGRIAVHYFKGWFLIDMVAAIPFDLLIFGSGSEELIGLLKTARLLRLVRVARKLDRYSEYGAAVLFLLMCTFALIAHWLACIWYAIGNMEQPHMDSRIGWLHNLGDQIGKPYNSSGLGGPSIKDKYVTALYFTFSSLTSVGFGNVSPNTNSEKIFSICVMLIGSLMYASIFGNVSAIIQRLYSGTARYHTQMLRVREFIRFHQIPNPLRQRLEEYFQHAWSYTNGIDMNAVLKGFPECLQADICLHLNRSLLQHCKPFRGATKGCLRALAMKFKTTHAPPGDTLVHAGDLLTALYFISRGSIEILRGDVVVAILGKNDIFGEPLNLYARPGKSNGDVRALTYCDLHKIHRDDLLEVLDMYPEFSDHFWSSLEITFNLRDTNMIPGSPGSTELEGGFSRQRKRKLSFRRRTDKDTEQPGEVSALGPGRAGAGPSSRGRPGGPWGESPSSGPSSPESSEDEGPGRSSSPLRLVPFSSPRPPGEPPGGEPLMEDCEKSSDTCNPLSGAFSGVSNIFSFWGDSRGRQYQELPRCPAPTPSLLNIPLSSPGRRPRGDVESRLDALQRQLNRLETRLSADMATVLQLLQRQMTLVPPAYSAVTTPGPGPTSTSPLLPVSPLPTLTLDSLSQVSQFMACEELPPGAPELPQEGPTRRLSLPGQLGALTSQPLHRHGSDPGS

Row | Structure (SMILES) | IC50 (Plasmodium falciparum [1]) [nM] | IC50 (Plasmodium falciparum [2]) [nM] | solubility [3] [µg/mL] | solubility [4] [µg/mL] | remaining at 0.5 h, 0.1 µM [5] [%] | also measured
1 | CNc1nc(NCCCN)c2sc(-c3ccc(C(F)(F)F)cc3)cc2n1 | > 2610 | > 2610 | – | – | – | –
2 | CNc1nc(NCCCO)c2sc(-c3ccc(C(F)(F)F)cc3)cc2n1 | 111 | 233 | – | – | – | –
3 | CNc1nc(OCCCN(C)C)c2sc(-c3ccc(C(F)(F)F)cc3)cc2n1 | 1830 | > 2440 | 174 (≈ 424 µM) | 174 (≈ 424 µM) | – | –
4 | CNc1nc(NCCN2CCNCC2)c2sc(-c3ccc(C(F)(F)F)cc3)cc2n1 | 34 | 37 | 203 (≈ 465 µM) | 115 (≈ 263 µM) | 100 | –
5 | CNc1nc(NCCN2CCOCC2)c2sc(-c3ccc(C(F)(F)F)cc3)cc2n1 | 80 | 121 | 213 (≈ 487 µM) | 42 (≈ 96 µM) | 51 | –
6 | CNc1nc(NCC(F)(F)F)c2sc(-c3ccc(C(F)(F)F)cc3)cc2n1 | 47 | 138 | 28 (≈ 68.9 µM) | < 5 | 75 | IC50 [9]: > 33000 nM
7 | CNc1nc(NC2CC2)c2sc(-c3ccc(C(F)(F)F)cc3)cc2n1 | 137 | 447 | 120 (≈ 329 µM) | < 5 | – | half-life at 0.1 µM [6]: 1.15 h; microsomal CLint at 0.1 µM [7]: 25.2 µL/min/mg
8 | CNc1nc(N2CCC(N)CC2)c2sc(-c3ccc(C(F)(F)F)cc3)cc2n1 | 42 | – | > 200 | 17 (≈ 41.7 µM) | 93 | Activity (Vero): Non-toxic; Ratio IC50 [10]: >100; Activity (Mus musculus [11]): Non-toxic; AUC/dose (Mus musculus [12]): 7.63 min.ug/ml/(mg/kg); Cmax [13]: 3690 nM; AUC(0-t) at 24 h [14]: 78.2 µM·h; MSD (Plasmodium berghei [15]): 7 days; Activity (Plasmodium berghei [16]): 81%
9 | CNc1nc(NC2CCNCC2)c2sc(-c3ccc(C(F)(F)F)cc3)cc2n1 | 19 | 24 | 218 (≈ 535 µM) | 147 (≈ 361 µM) | 84 | Activity (Vero): Non-toxic; Ratio IC50 [10]: >100; Activity (Mus musculus [11]): Non-toxic; AUC/dose (Mus musculus [12]): 4.24 min.ug/ml/(mg/kg); Cmax [13]: 2470 nM; AUC(0-t) at 24 h [14]: 25 µM·h; MSD (Plasmodium berghei [15]): 12 days; Activity (Plasmodium berghei [16]): 99.7%
10 | CNc1nc(NC2CCOCC2)c2sc(-c3ccc(C(F)(F)F)cc3)cc2n1 | 47 | 140 | < 5 | < 5 | 100 | –
11 | CNc1nc(Nc2cccc(C(N)=O)c2)c2sc(-c3ccc(C(F)(F)F)cc3)cc2n1 | 52 | 113 | 85 (≈ 192 µM) | 8 (≈ 18 µM) | 83 | –
12 | CN(C)CCCNc1nc(N)nc2cc(-c3ccc(C(F)(F)F)cc3)sc12 | 57 | – | 210 (≈ 531 µM) | 148 (≈ 374 µM) | 94 | half-life at 0.1 µM [6]: 1.73 h; microsomal CLint at 0.1 µM [7]: 16.9 µL/min/mg
13 | CN(C)CCCNc1nc(N(C)C)nc2cc(-c3ccc(C(F)(F)F)cc3)sc12 | 100 | – | 212 (≈ 501 µM) | 168 (≈ 397 µM) | 66 | –
14 | CN(C)CCCNc1ncnc2cc(-c3ccc(C(F)(F)F)cc3)sc12 | 500 | – | 209 (≈ 549 µM) | 205 (≈ 539 µM) | 91 | –
15 | CN(C)CCCNc1nc(Cl)nc2cc(-c3ccc(C(F)(F)F)cc3)sc12 | 1080 | – | – | – | – | –
16 | COc1nc(NCCCN(C)C)c2sc(-c3ccc(C(F)(F)F)cc3)cc2n1 | 1390 | 1400 | 214 (≈ 521 µM) | < 5 | – | half-life at 0.1 µM [6]: > 1.67 h; microsomal CLint at 0.1 µM [7]: < 17 µL/min/mg
17 | CN(C)CCCNc1nc(NCc2ccccc2)nc2cc(-c3ccc(C(F)(F)F)cc3)sc12 | 42 | – | 208 (≈ 428 µM) | < 5 | 100 | –
18 | Nc1nc(NC2CCNCC2)c2sc(-c3ccc(C(F)(F)F)cc3)cc2n1 | 25 | 24 | 168 (≈ 427 µM) | 168 (≈ 427 µM) | 100 | chromatographic logD [8]: 2.4; half-life at 0.1 µM [6]: > 2.5 h; microsomal CLint at 0.1 µM [7]: < 11.6 µL/min/mg; Activity (Mus musculus [11]): Non-toxic; MSD (Plasmodium berghei [15]): 7 days; Activity (Plasmodium berghei [16]): 78%
19 | Nc1nc(NC2CCNC2)c2sc(-c3ccc(C(F)(F)F)cc3)cc2n1 (centres undefined) | 100 | 116 | 155 (≈ 409 µM) | 155 (≈ 409 µM) | – | half-life at 0.1 µM [6]: > 2.5 h; microsomal CLint at 0.1 µM [7]: < 11.6 µL/min/mg; IC50 [9]: 2400 nM
20 | Nc1nc(N2CCC(N)CC2)c2sc(-c3ccc(C(F)(F)F)cc3)cc2n1 | 20 | 33 | 134 (≈ 341 µM) | 134 (≈ 341 µM) | 100 | chromatographic logD [8]: 2.4; half-life at 0.1 µM [6]: > 2.5 h; microsomal CLint at 0.1 µM [7]: < 11.6 µL/min/mg; Activity (Vero): Non-toxic; Ratio IC50 [10]: >100; AUC/dose (Mus musculus [12]): 2.63 min.ug/ml/(mg/kg); Cmax [13]: 1360 nM; AUC(0-t) at 24 h [14]: 21.6 µM·h; MSD (Plasmodium berghei [15]): 26 days; Activity (Plasmodium berghei [16]): 99.8%; IC50 [9]: 6100 nM
21 | C[C@H]1[C@H](OC(=O)CCC(=O)O)O[C@@H]2O[C@@]3(C)CC[C@H]4[C@H](C)CC[C@@H]1[C@@]24OO3 [ARTESUNATE] | 4 | 3 | – | – | – | –

More lines, main results first:

Row | IC50 (Plasmodium falciparum [1]) [nM] | Structure (SMILES) | IC50 (Plasmodium falciparum [2]) [nM] | solubility [3] [µg/mL] | solubility [4] [µg/mL] | remaining at 0.5 h, 0.1 µM [5] [%] | also measured
22 | > 2540 | Nc1nc(N2CCC(O)CC2)c2sc(-c3ccc(C(F)(F)F)cc3)cc2n1 | – | – | – | – | –
23 | 43 | CNc1nc(NCCCN2CCOCC2)c2sc(-c3ccc(C(F)(F)F)cc3)cc2n1 | – | 196 (≈ 434 µM) | 96 (≈ 213 µM) | – | half-life at 0.1 µM [6]: 0.398 h; microsomal CLint at 0.1 µM [7]: 72.4 µL/min/mg
24 | 1160 | CNc1nc(N)c2sc(-c3ccc(C(F)(F)F)cc3)cc2n1 | – | > 100 | 3.1 (≈ 9.56 µM) | – | chromatographic logD [8]: 3.4
25 | 116 | CNc1nc(NC(C)(C)C)c2sc(-c3ccc(C(F)(F)F)cc3)cc2n1 | – | 1.6 (≈ 4.21 µM) | < 1.6 | – | chromatographic logD [8]: > 5.3; half-life at 0.1 µM [6]: 2.07 h; microsomal CLint at 0.1 µM [7]: 14 µL/min/mg
26 | 95 | CNc1nc(N2CCNCC2)c2sc(-c3ccc(C(F)(F)F)cc3)cc2n1 | – | – | – | – | –
27 | > 2210 | CNc1nc(-c2ccc(C(F)(F)F)cc2)c2sc(-c3ccc(C(F)(F)F)cc3)cc2n1 | – | – | – | – | –
28 | 164 | CN(C)CCCNc1nc(N2CCNCC2)nc2cc(-c3ccc(C(F)(F)F)cc3)sc12 | – | 198 (≈ 426 µM) | 178 (≈ 383 µM) | – | half-life at 0.1 µM [6]: > 1.67 h; microsomal CLint at 0.1 µM [7]: < 17 µL/min/mg
29 | > 2150 | CN(C)CCCNc1nc(N2CCOCC2)nc2cc(-c3ccc(C(F)(F)F)cc3)sc12 | – | 211 (≈ 453 µM) | < 5 | 92 | –
30 | 1460 | CS(=O)(=O)c1ccc(-c2nc(N3CCNCC3)nc3cc(-c4ccc(C(F)(F)F)cc4)sc23)cc1 | – | 174 (≈ 336 µM) | < 5 | – | –
31 | 36 | Nc1nc(NC2CCCNC2)c2sc(-c3ccc(C(F)(F)F)cc3)cc2n1 (centres undefined) | – | 125 (≈ 318 µM) | 125 (≈ 318 µM) | 69 | –
32 | 50 | CN1CCC(Nc2nc(N)nc3cc(-c4ccc(C(F)(F)F)cc4)sc23)CC1 | – | 147 (≈ 361 µM) | 147 (≈ 361 µM) | 95 | –
33 | 168 | Nc1nc(NC2CCCCC2)c2sc(-c3ccc(C(F)(F)F)cc3)cc2n1 | – | – | – | – | –
34 | 936 | Nc1nc(NC2CNC2)c2sc(-c3ccc(C(F)(F)F)cc3)cc2n1 | – | – | – | – | –
35 | 451 | Nc1nc(NC2CCOCC2)c2sc(-c3ccc(C(F)(F)F)cc3)cc2n1 | – | < 5 | < 5 | 98 | IC50 [9]: 700 nM
36 | 678 | Nc1nc(NC2CCS(=O)(=O)CC2)c2sc(-c3ccc(C(F)(F)F)cc3)cc2n1 | – | – | – | – | –
37 | > 2480 | N#CC1CCN(c2nc(N)nc3cc(-c4ccc(C(F)(F)F)cc4)sc23)CC1 | – | – | – | – | –
38 | > 2380 | Nc1nc(N2CCC(F)(F)CC2)c2sc(-c3ccc(C(F)(F)F)cc3)cc2n1 | – | – | – | – | –
